# Publication PMC10463567 (Journal of medicinal chemistry, 2023)
# Where “and” joins values, the source holds several entries; their conditions need not be identical. Equal entries are not always repeated. Entries after “also recorded” stand apart in the source; their conditions may differ. Structures can show the parent of a compound that is named as a salt.
# Tests used:
# [1] = system: ZIKV (FLR strain, Colombia, 2015); experiment: Anti-ZIKV; format: cell-based, Zika virus; settings: Vero cells; for % inhibition of ZIKV at 10 μM: ZIKV FLV (FLR) strain, viral titer vs untreated
# Vero cells = experiment: Cytotoxicity to Vero cells in the anti-ZIKV screen; format: cell-based, monkey; settings: 10 μM screen; in Table 2 printed in the % inhibition at 10 μM column
# Summary of the method: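 Cytopathic effect and cell death were scored by microscope, with MTT to quantitate viable cells. Compounds giving CPE-like phenotype or cell death at 10 μM were flagged as cytotoxic.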
# ZIKV RNA = experiment: Quantitative RT-PCR of ZIKV RNA copies in supernatant of infected Vero cells; format: cell-based, Zika virus
# Summary of the method: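 Viral RNA was extracted with TRIzol from 50 μL of culture supernatant. One-step TaqMan RT-qPCR used ZIKV-specific primers and probe amplifying envelope gene region 3. ZIKV RNA was expressed as copies/mL, calculated from a standard curve.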
# [2] = system: Zika virus NS5, NS3 and capsid proteins; experiment: Western blot of viral NS5, NS3 and capsid proteins in ZIKV-infected Vero cells; format: cell-based; settings: 48h
# ZIKV = experiment: Anti-ZIKV activity in Vero cells with added glutathione; format: cell-based, Zika virus; settings: 1 mM GSH in culture media
# Summary of the method: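 ZIKV (FLR strain) infected Vero cells were given test compound in culture medium supplemented with 1 mM glutathione, a nucleophilic thiol, to test whether the compound acts by covalent reaction. Anti-ZIKV activity was read in the cell-based antiviral assay.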
# ZIKV (FLV strain) = experiment: Time-of-addition; format: cell-based, Zika virus; settings: 1 μM, added together with virus, Vero cells
molecule,measurement,setting,value
3-(3-tert-Butylphenyl)-2-[2-(1-naphthyl)ethenyl]-4(3H)-quinazolinone [Compound 19],% inhibition of ZIKV at 10 μM,"[1]; 10 μM, 10 µM",68% and 68.4%
3-(3-tert-Butylphenyl)-2-[2-(3-methoxyl-2-pyridinyl)ethenyl]-4(3H)-quinazolinone [Compound 11],% inhibition of ZIKV at 10 μM,[1]; 10 μM,0%
3-(3-tert-Butylphenyl)-2-[2-(4-trifluoromethyl-3-pyridinyl)ethenyl]-4(3H)-quinazolinone [Compound 3],% inhibition of ZIKV at 10 μM,[1]; 10 μM,90.0%
"6-(4-Methylpiperazin-1-yl)-3-(3-tert-butylphenyl)-2-(2,6-dimethoxystyryl)-4(3H)-quinazolinone [Compound 40]",Cytotoxicity to Vero cells,Vero cells,Cytotoxic
"6-(Piperidin-1-yl)-3-(3-tert-butylphenyl)-2-(2,6-dimethoxystyryl)-4(3H)-quinazolinone [Compound 39]",% inhibition of ZIKV at 10 μM,[1]; 10 μM,96.8%
"CCN(CC)c1ccc2nc(/C=C/c3cccc(OC)n3)n(-c3cccc(C(C)(C)C)c3)c(=O)c2c1 [Compound 1, 6-Diethylamino-3-(3-tert-butylphenyl)-2-[2-(6-methoxyl-2-pyridinyl)ethenyl]-4(3H)-quinazolinone]",fold activity enhancement to inhibit ZIKV replication compared to unsubstituted compound 11,[1]; 10 μM,"≥ 1,000 fold"
"CC(C)(C)c1cccc(-n2c(/C=C/c3cccnc3)nc3ccccc3c2=O)c1 [Compound 12, 3-(3-tert-Butylphenyl)-2-[2-(3-pyridinyl)ethenyl]-4(3H)-quinazolinone]",% inhibition of ZIKV at 10 μM,[1]; 10 μM,inactive
"CC(C)(C)c1cccc(-n2c(/C=C/c3ccccc3)nc3ccccc3c2=O)c1 [Compound 15, 3-(3-tert-Butylphenyl)-2-(2-phenylethenyl)-4(3H)-quinazolinone]",% inhibition of ZIKV at 10 μM,[1]; 10 μM,inactive
"COc1cccc(/C=C/c2nc3ccc(Cl)cc3c(=O)n2-c2cccc(C(C)(C)C)c2)n1 [Compound 20, 6-Chloro-3-(3-tert-butylphenyl)-2-[2-(6-methoxyl-2-pyridinyl)ethenyl]-4(3H)-quinazolinone]",% inhibition of ZIKV at 10 μM,[1]; 10 μM,inactive
"COc1ccc2nc(/C=C/c3cccc(OC)n3)n(-c3cccc(C(C)(C)C)c3)c(=O)c2c1 [Compound 21, 6-Methoxy-3-(3-tert-butylphenyl)-2-[2-(6-methoxyl-2-pyridinyl)ethenyl]-4(3H)-quinazolinone]",% inhibition of ZIKV at 10 μM,[1]; 10 μM,inactive
"COc1cccc(/C=C/c2nc3ccc(N4CCCCC4)cc3c(=O)n2-c2cccc(C(C)(C)C)c2)n1 [Compound 22, 6-(Piperidin-1-yl)-3-(3-tert-butylphenyl)-2-[2-(6-methoxyl-2-pyridinyl)ethenyl]-4(3H)-quinazolinone]",ZIKV RNA copies in the supernatant,ZIKV RNA,dose-dependently reduce
"COc1cccc(/C=C/c2nc3ccc(N4CCNCC4)cc3c(=O)n2-c2cccc(C(C)(C)C)c2)n1 [Compound 25, 6-(Piperazin-1-yl)-3-(3-tert-butylphenyl)-2-[2-(6-methoxyl-2-pyridinyl)ethenyl]-4(3H)-quinazolinone hydrochloride]",Cytotoxicity to Vero cells,Vero cells,significant cytotoxicity; also recorded: Cytotoxic
"COc1cccc(/C=C/c2nc3ccc(N4CCN(C)CC4)cc3c(=O)n2-c2cccc(C(C)(C)C)c2)n1 [Compound 26, 6-(4-Methylpiperazin-1-yl)-3-(3-tert-butylphenyl)-2-[2-(6-methoxyl-2-pyridinyl)ethenyl]-4(3H)-quinazolinone]",Cytotoxicity to Vero cells,Vero cells,Cytotoxic
"COc1cccc(/C=C/c2nc3ccc(N4CCOCC4)cc3c(=O)n2-c2cccc(C(C)(C)C)c2)n1 [Compound 27, 6-Morpholino-3-(3-tert-butylphenyl)-2-[2-(6-methoxyl-2-pyridinyl)ethenyl]-4(3H)-quinazolinone]",fold more potent antiviral activity than compound 22,"[1]; ZIKV-FLR, EC50 comparison",~ 4 ×
same,Cytotoxicity to Vero cells,Vero cells,without cytotoxicity
same,ZIKV RNA copies in the supernatant,ZIKV RNA,dose-dependently reduce
same,"cellular levels of viral NS5, NS3 and capsid proteins",[2],significantly reduce
same,anti-ZIKV activity in the presence of GSH,ZIKV,not affected
same,"viral titer reduction, 2h-pretreatment",ZIKV (FLV strain),≥ 90%
"COc1cccc(/C=C/c2nc3ccc(N4CCC(N5CCOCC5)CC4)cc3c(=O)n2-c2cccc(C(C)(C)C)c2)n1 [Compound 28, 6-(4-Morpholinopiperidin-1-yl)-3-(3-tert-butylphenyl)-2-[2-(6-methoxyl-2-pyridinyl)ethenyl]-4(3H)-quinazolinone]",Cytotoxicity to Vero cells,Vero cells,without cytotoxicity
"COc1cccc(/C=C/c2nc3ccc(-c4ccncc4)cc3c(=O)n2-c2cccc(C(C)(C)C)c2)n1 [Compound 29, 6-(Pyridin-4-yl)-3-(3-tert-butylphenyl)-2-[2-(6-methoxypyridin-2-yl)vinyl]-4(3H)-quinazolinone dihydrochloride]",% inhibition of ZIKV at 10 μM,[1]; 10 μM,inactive
"COc1cccc(-c2ccc3nc(/C=C/c4cccc(OC)n4)n(-c4cccc(C(C)(C)C)c4)c(=O)c3c2)c1 [Compound 30, 6-(3-Methoxyphenyl)-3-(3-tert-butylphenyl)-2-[2-(6-methoxypyridin-2-yl)vinyl]-4(3H)-quinazolinone]",% inhibition of ZIKV at 10 μM,[1]; 10 μM,inactive
CC(C)(C)c1cccc(-n2c(/C=C/c3ccc(C(F)(F)F)cc3)nc3ccc(N4CCCCC4)cc3c2=O)c1 [Compound 36],% inhibition of ZIKV at 10 μM,"[1]; 10 μM, 10 µM",90%
"COc1cccc(CCc2nc3ccc(N4CCCCC4)cc3c(=O)n2-c2cccc(C(C)(C)C)c2)n1 [Compound 53, 6-(Piperidin-1-yl)-3-(3-tert-butylphenyl)-2-[2-(6-methoxypyridin-2-yl)ethyl]-4(3H)-quinazolinone]",% inhibition of ZIKV at 10 μM,[1]; 10 μM,inactive
"COc1cccc(CCc2nc3ccc(N4CCOCC4)cc3c(=O)n2-c2cccc(C(C)(C)C)c2)n1 [Compound 54, 6-Morpholino-3-(3-tert-butylphenyl)-2-[2-(6-methoxypyridin-2-yl)ethyl]-4(3H)-quinazolinone]",% inhibition of ZIKV at 10 μM,[1]; 10 μM,inactive
